High-throughput results deposited in PubChem by several laboratories.
Only some compounds are listed: those with a hit (about 2.4% of all), similar ones and a draw of the others.
pCIP destab = compounds decreasing mouse p/CIP protein stability | 290,000 tested, 0.01% active | AID 1984 | F442A p/CIP-EGFP cells, EGFP fluorescence, 16 h | decrease of EGFP signal, % at 10 µM;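 active means EGFP signal decrease of at least 30% at 10 µM or well 3 SD below plate mean, unless failing retest; inactive means the rest, including hits failing retest or dose response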
T cruzi repl = T. cruzi replication inhibition | AID 1885 | 300,000 tested, 1.4% active | inhibition, % (concentration not given with the values) | T. cruzi beta-gal in NIH3T3, luminescence, 90 h;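 active means mean inhibition across valid replicates above about 55%, limit read from the data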;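 further: signal also drops with host cell toxicity which is not excluded here; higher percent means less beta-gal luminescence so fewer parasites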
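Incubation – ≥90 h infection period, 3 h prior cell attachment · System – NIH/3T3 fibroblasts plus reporter T. cruzi · Doses – compound pinned at 50 nL/well, DMSO · Read-out basis – percent inhibition of parasite-derived β-gal signal · Signal – luminescent β-galactosidase signal after 60 min lysis · Also added – 5000 T. cruzi trypomastigotes/well · Medium – Low-serum DMEM with 2% FBS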
GASC-1 inh = inhibitors of human GASC-1 (JMJD2C) demethylase; GST-JMJD2C(1-420) H3K9me3 demethylation, DELFIA europium; Q9H3R0; inhibition, % at 2.35 µM; 330,000 tested, 0.069% active;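 active means more than half of a compound's replicate wells show inhibition beyond 50%, single wells judged on their own value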;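 further: signal counts dimethyl H3K9 product captured on neutravidin plate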
Target sequence (Q9H3R0 1-420 limits assumed): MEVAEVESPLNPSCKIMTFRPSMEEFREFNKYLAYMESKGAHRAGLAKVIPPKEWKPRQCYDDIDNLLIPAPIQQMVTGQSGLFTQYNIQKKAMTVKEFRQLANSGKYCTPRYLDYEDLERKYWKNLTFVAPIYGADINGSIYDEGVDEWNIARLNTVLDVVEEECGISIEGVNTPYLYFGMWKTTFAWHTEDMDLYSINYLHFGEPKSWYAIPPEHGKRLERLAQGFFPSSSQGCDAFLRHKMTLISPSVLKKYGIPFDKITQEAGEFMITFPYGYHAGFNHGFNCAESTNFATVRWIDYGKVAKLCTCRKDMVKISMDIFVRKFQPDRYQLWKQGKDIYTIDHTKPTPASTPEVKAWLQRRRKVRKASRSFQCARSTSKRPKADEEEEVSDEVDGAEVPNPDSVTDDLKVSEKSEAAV
PP5 inh = PP5 (human) phosphatase inhibition. P53041. purified PP5c, OMFP substrate fluorescence. inhibition, % at 6.7 µM. 320,000 tested, 0.18% active;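 active means inhibition above the campaign's mean inhibition across all tested compounds plus 3 SD, cut at about 9.5% in these data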
Cardio protect = modulators protecting cardiomyocytes from myocardial damage. H9c2 cardiomyocytes, H2O2 injury protection, ATPLite, 2 h. 360,000 tested, 0.63% active. protection from H2O2 cell death, % at 20 µM;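 active means compounds giving at least 50% protection of heart cells from peroxide-induced death in the single-dose screen, raw or plate-pattern-corrected value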
Fh CTSL1 inh = counter-screen for PFM18AAP inhibitors: inhibitors of F. hepatica cathepsin L1; recombinant F. hepatica cathepsin L1, Z-Leu-Arg-MCA fluorescence; 300,000 tested, 0.49% active; inhibition, % at 5.96 µM;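 active means inhibition above the mean of all tested compounds plus 3 SD, set per screening campaign, cut at about 17% in these data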
A number is an active result; 0 = inactive; ? = inconclusive; - = not tested or not shown.

SMILES	pCIP destab	T cruzi repl	GASC-1 inh	PP5 inh	Cardio protect	Fh CTSL1 inh
O=C(Oc1cccc2c(=O)[nH]ccc12)c1ccccc1	0	-	0	0	80.5	0
CCN(CCO)c1ncnc2c1sc1nc(C(C)C)c3c(c12)CC(C)(C)OC3	0	0	0	0	60	0
COCCn1c(=NC(=O)c2nc3ccccc3s2)sc2cc(S(C)(=O)=O)ccc21	0	0	0	0	57.8	0
Cc1ccccc1/C=N/n1c(-c2cc(-c3ccccc3)n[nH]2)n[nH]c1=S	0	0	0	0	0	0
CC(C)N=C1NN=C(c2ccc(F)cc2)CS1	0	0	0	0	0	16.8
CCNC(=O)c1cc2c(=O)n3cccc(C)c3nc2n(Cc2ccc(C)cc2)c1=N	0	0	0	0	0	0
COc1ccc(C(C(=O)NC2CCCC2)N(C(=O)c2snc(-c3ccc(F)cc3)c2N)c2ccc(OC)cc2)cc1 (configuration not stated)	0	60.4	0	0	0	0
FC(F)(F)c1cc(-c2ccc(Cl)cc2)nc(NCc2cccnc2)n1	0	70	0	0	0	0
CC1(C)Oc2ccc3ccc(=O)oc3c2[C@@H](O)[C@@H]1O	-	-	0	0	0	-
COc1ccc(NC(=O)C2CCCN(C(=O)c3ccc(Cl)cc3)C2)cc1S(=O)(=O)N(C)C (configuration not stated)	-	-	0	0	0	-
O=C(O)C1C2CCC(O2)C1C(=O)Nc1ccc(O)cc1 (configuration not stated)	0	0	0	43.3	0	0
Cc1cc(C(=O)N/N=C\c2cc(C(C)(C)C)ccc2O)n[nH]1	0	0	0	0	62	0
COc1ccc(/C=C2\C(=O)ON=C2c2ccccc2)cc1	0	0	?	0	0	0
CN(C(=O)c1cccc(NC(=O)Cc2ccc(NC(=O)C3CCCN(S(=O)(=O)c4cccc([N+](=O)[O-])c4)C3)cc2)c1)C1CCC1 (configuration not stated)	-	-	-	-	0	-
CC1=C(C(=O)N(C(C)C)C(C)C)CC(CC(=O)NCCCCc2ccccc2)C(=O)N1Cc1ccc(F)cc1 (configuration not stated)	-	-	-	-	0	-
CSCCC(=O)N(C)CC1CCCN(CCc2cccc(C(F)(F)F)c2)C1 (configuration not stated)	0	55	0	0	0	0
CN1CCN(c2ccc(C(=O)c3ccccc3)cc2[N+](=O)[O-])CC1	0	56	0	0	0	0
CCOC(=O)C(Cc1ccc(O)cc1)NC(=O)CNC(=O)C(CC(C)C)NC(=O)OC(C)(C)C (configuration not stated)	0	0	0	0	0	29
O=C(COc1cccnc1[N+](=O)[O-])Nc1c(Cl)cccc1Cl	-	-	0	-	0	-
O=C1C=C(Nc2ccccc2C(=O)O)c2ccccc2C1=O	0	0	0	0	0	28.9
Cc1ccc2oc(C(=O)Nc3ccc(S(=O)(=O)Nc4ncccn4)cc3)c(C)c2c1	0	0	0	0	0	0
CC1C/C(=C/c2ccccn2)C(=O)/C(=C/c2ccccn2)C1 (configuration not stated)	0	58	0	0	0	0
CC1=C(C(=O)N(C)C)CC(CC(=O)NCCCCc2ccccc2)C(=O)N1CCCN1CCCC1=O (configuration not stated)	-	-	-	-	0	-
Cc1ccc(S(=O)(=O)Nc2ccc3c(c2)C(=O)N([C@H](C)CO)C[C@H](C)[C@@H](CN(C)Cc2ccc(-c4ccccc4)cc2)O3)cc1	-	-	56	-	0	-
NC(=S)N/N=C/c1ccc(-c2cccc([N+](=O)[O-])c2)o1	0	0	0	0	0	24.8
SMILES	pCIP destab	T cruzi repl	GASC-1 inh	PP5 inh	Cardio protect	Fh CTSL1 inh
O=C(NC1CCCC1)C(c1ccc(F)cc1)N(Cc1ccccc1)C(=O)c1csnn1 (configuration not stated)	0	0	0	0	0	0
CCCCn1c(N)c(N(CCOC)C(=O)c2ccc(N3CCCC3)c([N+](=O)[O-])c2)c(=O)[nH]c1=O	-	0	0	0	0	0
CCC(=O)NC(c1ccc(OC)cc1)c1cc(Cl)c2cccnc2c1O (configuration not stated)	0	?	0	0	0	0
CC(=O)c1ccc(Nc2nc(N3CCOCC3)nc(N3CCOCC3)n2)cc1	0	0	0	0	0	0
Nc1c2c(nc3ccccc13)N(c1ccccc1)CC2	0	0	0	0	0	0
Cc1cc(C)c2c(N)c(C(=O)c3ccccc3Cl)sc2n1	0	56.4	0	0	0	0
Cc1ccc(S(=O)(=O)c2nc(C)oc2NCc2ccccc2)cc1	0	0	0	0	-	35
Cc1c(NC(=O)CSc2nnc(-c3ccncc3)n2C)c(=O)n(-c2ccccc2)n1C	-	-	-	-	0	-
COc1ccc(CCNCc2c(OC)ccc3ccccc23)cc1OC	0	0	0	0	0	0
CCCOc1ccc(-c2nc(SCc3ccccc3)[nH]c(=O)c2C#N)cc1OC	0	56	0	0	0	0
Cc1ccc(NC(=O)c2ccccc2OCC(=O)c2ccc(F)cc2)cc1	0	0	0	0	0	0
c1ccc(-c2nc(-c3ccco3)cs2)nc1	0	0	55.8	0	0	0
COc1ccccc1Nc1nc(NCC2CCCO2)c2ccccc2n1 (configuration not stated)	0	64.3	0	0	0	0
COc1ccc(OC)c2sc(N3CCN(C(=O)c4ccc([N+](=O)[O-])s4)CC3)nc12	-	66.7	0	0	0	0
CC1(C)CC(NC(=O)c2ccccc2NS(=O)(=O)c2ccc(Br)cc2)CC(C)(C)N1	-	-	-	-	0	-
COc1ccccc1CNc1ccc(Br)cn1	0	0	0	0	0	0
CC1(C(=O)NS(=O)(=O)c2cccc(F)c2)CCN1C(=O)Cc1cccc2ccccc12 (configuration not stated)	-	-	-	-	0	-
Cc1ccc(C(=O)CSc2nc3ccccc3c(=O)[nH]2)cc1	0	0	0	0	47	0
CN(C)S(=O)(=O)c1ccc(C(=O)Nc2ccc3nc(N4CCOCC4)sc3c2)cc1	-	-	0	-	0	-
